Compound activity (PubChem)
Most compounds without a hit are left out; they make up all but 4.9% or so of the library.
STAT3 blocker = inhibitors of IL-6 induced STAT3 signaling. U3A cells, IL-6 STAT3-luciferase reporter, luminescence; host cell line lacks STAT1. inhibition, % at 5.5 µM. 0.89% of 190,000 active. AID 862;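 active = inhibition above the mean inhibition across all screened compounds plus 3 SD, cut at about 44% in these data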;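 also: 0% = DMSO only wells and 100% = 100 µM nifuroxazide control wells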
STAT3 act = activators of IL-6 induced STAT3 signaling. U3A cells, IL-6 STAT3-luciferase reporter, luminescence; 100% = signal with IL-6 EC80 alone. activation (% of control), % at 5.6 µM. 0.91% of 190,000 active. AID 871;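 active = activation above the screen-wide mean of compound activation plus 3 SD, cut at about 130% in these data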;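 also: 0% = background luminescence of wells with medium and substrate only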
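Material: human U3A cells carrying STAT3-luciferase construct. Measured by: reporter luminescence signal. Timing: compound 1 h, then IL-6 6 h at 37 °C.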
STAT1 activator = activators of IFN-gamma induced STAT1 signaling; NIH 3T3 STAT1-luciferase reporter, luminescence; 100% = IFN-gamma alone, no compound; activation (% of control), % at 5.5 µM; 2.6% of 200,000 active;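 active = activation above the screen-wide mean activation plus 3 SD, cut at about 130% in these data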;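 also: raw ratio to IFN-gamma control signal so 100% means no change and 0% no light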
FLuc stim CS = affects firefly luciferase, flagging false hits in luciferase stimulation screens | ATPlite luciferase biochemical, luminescence, 10 min; 0 = ATP-free wells, 1 = DMSO control | activation factor at 10 µM | 200,000 tested, under 10 active;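 active = luciferase activation factor, scaled between plate controls, of at least 2 with compound at 10 µM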
Target sequence (P08659 whole entry, looked up): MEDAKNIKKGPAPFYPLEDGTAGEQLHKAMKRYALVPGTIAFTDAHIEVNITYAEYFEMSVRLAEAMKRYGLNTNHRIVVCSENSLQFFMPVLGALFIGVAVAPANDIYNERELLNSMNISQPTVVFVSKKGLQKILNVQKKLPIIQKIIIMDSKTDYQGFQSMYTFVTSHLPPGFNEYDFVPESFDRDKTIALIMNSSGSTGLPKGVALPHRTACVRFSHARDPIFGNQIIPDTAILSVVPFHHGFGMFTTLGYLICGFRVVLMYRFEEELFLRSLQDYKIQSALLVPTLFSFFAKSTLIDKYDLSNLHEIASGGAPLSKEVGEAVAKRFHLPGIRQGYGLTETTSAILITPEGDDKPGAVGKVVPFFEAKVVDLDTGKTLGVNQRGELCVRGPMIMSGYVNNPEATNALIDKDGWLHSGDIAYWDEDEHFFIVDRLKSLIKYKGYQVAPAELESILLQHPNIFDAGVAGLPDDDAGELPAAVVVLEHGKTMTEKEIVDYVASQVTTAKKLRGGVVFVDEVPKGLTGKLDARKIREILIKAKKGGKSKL
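Material: Luciferase/luciferin reagent mix; Doses: test compounds dosed from 2 mM stocks in 100% DMSO; Schedule: 10 min incubation after luciferase reagent addition, room temperature; Measured by: luminescence from luciferase reaction; Read-out: luminescence gain marking luciferase activators.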
FLuc inhib CS = Photinus pyralis luciferase inhibition counter-screen; P08659; ATPLite firefly luciferase biochemical luminescence, 10 min; inhibition, % at 10 µM; 1.5% of 200,000 active; AID 1006;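 active = inhibition above about 50% when tested at 10 µM, limit read from the data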
STAT1 blocker = STAT1 signaling inhibition | NIH 3T3 STAT1-luciferase reporter, IFN-gamma, luminescence | inhibition, % at 5.5 µM | AID 920 | 0.35% of 200,000 active;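 active = inhibition above a set limit, the mean inhibition across all tested compounds plus 3 SD, cut at about 34% in these data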;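 also: 0% = IFN-gamma with DMSO and 100% = IFN-gamma with 300 µM nifuroxazide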
Active calls of the source: *; nt = not tested or not shown.

SMILES | STAT3 blocker | STAT3 act | STAT1 activator | FLuc stim CS | FLuc inhib CS | STAT1 blocker
COC(=O)c1ccc2nc(Nc3nc4c(F)cc(F)cc4s3)sc2c1 | 93.6* | 20.8 | 37.8 | 0.9 | 7.0 | 69.8*
CCC(C(=O)NC1CCCCC1)n1c(SCc2cccc(C)c2)nc2ccncc21 (stereo not drawn) | 4.1 | 96.3 | 105.5 | 0.3 | 68.5* | -6.1
CC1=NCCN1S(=O)(=O)c1cc([N+](=O)[O-])ccc1Cl | 2.3 | 99.2 | 98.8 | 1.1 | -8.7 | -0.2
Cc1cc(NC(=O)c2cccc(Oc3ccccc3)c2)n[nH]1 | 13.8 | 91.8 | 121.6 | 0.3 | 70.6* | -23.6
CCNC(=S)N/N=C/c1sc(N2CCCCC2)nc1-c1cccs1 | -14.8 | 109.7 | 118.6 | 0.4 | 61.9* | -17.0
N/C(=N\OC(=O)CCC1CCCC1)c1cccnc1 | 25.9 | 79.6 | 100.4 | 0.3 | 73.8* | -0.4
CCCc1c(C)c2ccc(OCC(C)=O)cc2oc1=O | 19.5 | 88.8 | 130.8* | 1 | 3.7 | -33.7
Nc1nc(N)nc(-c2ccccc2O)n1 | -0.7 | 104.9 | 118.6 | 1 | 2.2 | -20.2
Cn1c(SCc2cccc(F)c2)nnc1-c1ccccn1 | 13.4 | 92.2 | 121.6 | 1.1 | -6.3 | -23.7
CCn1nc(C)c(C2C(C#N)=C(N)OC3=C2C(=O)CC(C)(C)C3)c1C (stereo not drawn) | 7.7 | 93.7 | 90.5 | 1.1 | -6.6 | 10.8
COC(=O)c1ccc2nc(NC(=O)CN3C(=O)CCC3=O)sc2c1 | -11.0 | 113.8 | 100.9 | 1 | 3.0 | -0.9
Nc1ccc2nc(-c3ccccc3)[nH]c2c1 | -9.4 | 108.5 | 130.7* | 0.4 | 57.3* | -34.3
CSc1ccc(-c2ccco2)nn1 | -2.3 | 104.9 | 128.6* | 0.7 | 27.3 | -32.2
COc1cc(C2Nc3ccccc3C(=O)N2c2ccc(Cl)cc2)c(Cl)cc1OCC(=O)O (stereo not drawn) | -11.6 | 114.6 | 138.3* | 1 | -3.3 | -43.3
CC(=O)c1sc(NC(=O)c2ccc(C(C)(C)C)cc2)nc1C | 28.8 | 80.4 | 129.5* | 0.7 | 29.9 | -34.0
Cc1cccc(NC(=O)COC(=O)Cc2c[nH]c3ccccc23)c1C | -15.7 | 111.3 | 96.9 | 1 | -2.0 | 3.4
C/C(=N\NC(=O)c1ccn[nH]1)c1cn(C)nc1C | 3.6 | 100.0 | 129.1* | 0.5 | 54.1* | -32.2
Cn1c(O)c(C(C#N)=C2N=c3ccccc3=N2)c2ccccc21 | -34.1 | 134.7* | 87.0 | 0.9 | 8.3 | 14.2
NCCCC[C@H](N)c1nnc([C@H](CCC(=O)O)NC(=O)C2CCNCC2)o1 | nt | nt | 99.6 | 1.1 | -7.3 | 2.0
COc1ccc(-c2cc(C(=O)N3CCN(c4ccccn4)CC3)c3ccccc3n2)cc1 | -6.7 | 110.2 | 108.4 | 0.2 | 80.5* | -9.3
c1ccc(-c2noc(C34CC5CC(CC(C5)C3)C4)n2)nc1 | -19.6 | 118.7 | 131.9* | 0.6 | 37.3 | -34.6
CC(C)(C)n1ncc2c(=O)n(CC(=O)NCCc3ccccc3)cnc21 | -4.2 | 105.1 | 93.8 | 1 | -3.0 | 6.7
CCN(CC)C(=S)SCC(=O)c1ccccc1 | 2.9 | 103.8 | 130.1* | 0.9 | 6.3 | -33.4
O=C(/C=C/c1ccc2c(c1)OCO2)Nc1cccnc1 | 24.9 | 81.8 | 127.5 | 0.1 | 86.6* | -33.0
Cc1cc(C)c2c(N)c(C(=O)Nc3nccs3)sc2n1 | 57.8* | 53.9 | 55.4 | 0.1 | 94.5* | 48.0*
SMILES | STAT3 blocker | STAT3 act | STAT1 activator | FLuc stim CS | FLuc inhib CS | STAT1 blocker
CC(C)CC(=O)NC(=S)Nc1ccc(S(=O)(=O)N2CCCC2)cc1 | -5.2 | 110.5 | 98.5 | 1.1 | -9.3 | -0.5
COc1ccccc1NC(CC(=O)c1ccccc1)C(=O)OCC(=O)c1ccc(C)cc1 (stereo not drawn) | 38.2 | 66.5 | 125.3 | 1 | -3.0 | -27.9
Cc1cc(C)n(-c2nnc3n2N=C(c2ccccc2)CS3)n1 | 7.5 | 97.2 | 94.1 | 1 | 0.7 | 6.4
Cc1ccc2nc(-c3ccc(NC(=O)CSc4nccc(=O)[nH]4)cc3)sc2c1 | 23.1 | 84.9 | 134.5* | 0.6 | 37.5 | -39.1
Cc1nc(C(=O)N2CCc3c([nH]c4ccccc34)C2c2ccccn2)cs1 (stereo not drawn) | -4.4 | 106.6 | 96.2 | 1 | -4.5 | 2.9
O=C(/C=C1\NCC2c3ccccc3CCN2C1=O)c1ccccc1 (stereo not drawn) | -31.2 | 133.7* | 99.1 | 0.9 | 8.7 | 1.0
Cc1cc(C)n2nc(SCC(=O)c3cc(C)n(CC4CCCO4)c3C)nc2n1 (stereo not drawn) | 6.6 | 96.5 | 79.4 | 0.9 | 5.8 | 21.5
CC(C)(C)n1ncc2c(=O)n(CC(=O)NCc3ccccc3Cl)cnc21 | 1.5 | 101.1 | 145.3* | 0.9 | 12.6 | -50.0
O=C(Nc1ccccn1)c1ccc([N+](=O)[O-])cc1Cl | 7.4 | 92.6 | 105.9 | 1 | 4.1 | -6.5
COc1cc(OC)cc(C(=O)Nn2cc(C(=O)Nc3ccc(F)cc3F)c3ccccc3c2=O)c1 | -19.7 | 113.5 | 101.3 | 1 | -4.9 | 1.0
Cc1ccc(-c2cc(=O)c3cc(C)ccc3[nH]2)cc1 | 34.6 | 68.6 | 146.4* | 0.1 | 93.3* | -51.0
COc1ccc(-n2cc(-c3ccccc3)[n+]3c2CCCCC3)cc1 | 40.2 | 70.2 | 74.6 | 1 | -1.4 | 25.5
CC1(C)Cc2c(sc(NC(=O)c3ccco3)c2C#N)CO1 | 11.4 | 95.7 | 125.9 | 0.2 | 75.4* | -28.3
c1cnc2nc(-c3ccc4c(c3)OCO4)cn2c1 | 11.1 | 95.0 | 135.6* | 0.4 | 55.2* | -42.2
COc1ccc(CCN(CC(=O)NC2CCCC2)C(=O)Cn2nnc(-c3ccc(C)o3)n2)cc1OC | 5.0 | 99.5 | 97.6 | 1 | -4.0 | 1.0
c1ccc(CSc2ccc(-c3cccnc3)nn2)cc1 | 5.6 | 99.2 | 133.9* | 0.6 | 40.0 | -36.2
CC(C)N1CCN(Cc2cccn2-c2ccccn2)CC1CCO (stereo not drawn) | 0.4 | 103.5 | 105.9 | 1.1 | -5.0 | -8.2
ClC(Cl)(Cl)c1nc(N/N=C/c2ccncc2)c2ccccc2n1 | 12.2 | 90.9 | 94.3 | 1.1 | -5.2 | 4.7
COC(=O)c1sc(S(=O)(=O)Nc2ccc(C)c(C)c2)c(C(=O)OC)c1C | 7.5 | 96.6 | 104.2 | 1.1 | -5.9 | -4.6
CCCNC(=O)C(=O)Nc1ccc(N(C)C)cc1 | -12.1 | 112.1 | 136.9* | 0.8 | 17.3 | -39.4
Cc1cccc2nc(CSc3ccccc3N)cn12 | 5.3 | 98.2 | 140.1* | nt | nt | -43.7
O=[N+]([O-])c1cccc(/C=N/NC2=NS(=O)(=O)c3ccccc32)c1 | -0.8 | 102.7 | 97.4 | 0.9 | 6.6 | 3.3
O=C1CCC(C(=O)N2CCCC(C(=O)c3ccc4c5c(cccc35)CC4)C2)=NN1 (stereo not drawn) | 3.8 | 101.8 | 95.8 | 1 | -0.8 | 4.4
COc1ccccc1C(=O)NC(=Nc1nc2ccccc2o1)NC(=O)c1ccccc1OC | -41.1 | 135.6* | 99.1 | 1 | 3.7 | -1.1
Cc1ccc(C(=O)CSc2ncnc3ccccc23)o1 | -1.1 | 105.0 | 159.4* | 0.7 | 26.7 | -67.2
